Assay results reported in ChEMBL document CHEMBL1177875, “Antitumor activity of (-)-alpha-bisabolol-based thiosemicarbazones against human tumor cell lines” (2010).

Experiments:
Assay type in all cases: functional
NCI-H460 = assay: Cytotoxicity against human NCI-H460 cells by sulforhodamine B assay; settings: for CC50: read-out: LC50 (the source's name)
Procedure, shortened: (§1)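 Growth of the human tumor cell line was read colorimetrically with sulforhodamine B, following the NCI standard protocol, with doxorubicin as positive control. Compounds were tested at four concentrations in 10-fold dilutions (0.25 to 250). Dose-response curves gave GI50 (the concentration for 50% growth inhibition), TGI (total growth inhibition) and LC50 (50% cell death).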

MCF7 = assay: Cytotoxicity against human MCF7 cells by sulforhodamine B assay; settings: for CC50: read-out: LC50 (the source's name); procedure, shortened: as §1
[1] = Cytotoxicity against human PCO3 cells by sulforhodamine B assay; settings: for CC50: read-out: LC50 (the source's name); procedure, shortened: as §1
UACC-62 = assay: Cytotoxicity against human UACC62 cells by sulforhodamine B assay; procedure, shortened: as §1
K562 = assay: Cytotoxicity against human K562 cells by sulforhodamine B assay; settings: for CC50: read-out: LC50 (the source's name); procedure, shortened: as §1
OVCAR-3 = assay: Cytotoxicity against human OVCAR-3 cells by sulforhodamine B assay; settings: for CC50: read-out: LC50 (the source's name); procedure, shortened: as §1
[2] = Cytotoxicity against human NCI/ADR cells by sulforhodamine B assay; settings: NCI/ADR-RES; for CC50: read-out: LC50 (the source's name); procedure, shortened: as §1
HT-29 = assay: Cytotoxicity against human HT-29 cells by sulforhodamine B assay; settings: for CC50: read-out: LC50 (the source's name); procedure, shortened: as §1

Row | SMILES | GI50 (NCI-H460) | TGI (NCI-H460) | CC50 (NCI-H460) | GI50 (MCF7) | TGI (MCF7) | CC50 (MCF7) | GI50 [1] | TGI [1] | CC50 [1] | GI50 (UACC-62) | TGI (UACC-62) | GI50 (K562) | TGI (K562) | CC50 (K562) | GI50 (OVCAR-3) | TGI (OVCAR-3) | CC50 (OVCAR-3) | CC50 [2] | GI50 (HT-29) | TGI (HT-29) | also measured
1 | CC1=CC[C@@H]([C@@](C)(O)CCCC(C)(C)NC(=S)N/N=C\c2ccc(C)cc2)CC1 | 10.1 µM | > 100 µM | > 100 µM | 7.23 µM | > 100 µM | > 100 µM | 6.75 µM | 45.7 µM | > 100 µM | 11.6 µM | 39 µM | 0.14 µM | 7.95 µM | > 100 µM | 6.02 µM | 11.8 µM | 45.3 µM | > 100 µM | 10.4 µM | 80.4 µM | LC50 (50% cell kill) (UACC-62): 52.3 µM; GI50 [2]: 6.51 µM; TGI [2]: 30.5 µM; CC50 (HT-29): > 100 µM
2 | COc1cccc2c1C(=O)c1c(O)c3c(c(O)c1C2=O)C[C@@](O)(C(=O)CO)C[C@@H]3O[C@H]1C[C@H](N)[C@H](O)[C@H](C)O1 [DOXORUBICIN] | 0.05 µM | 1.42 µM | 37.9 µM | 0.04 µM | 1.84 µM | 46 µM | 0.17 µM | 2.3 µM | > 100 µM | 0.18 µM | 0.55 µM | 0.03 µM | 0.33 µM | > 100 µM | 0.07 µM | 8.11 µM | > 100 µM | > 100 µM | 0.18 µM | 46 µM | GI50 [2]: 5.99 µM; TGI [2]: > 100 µM; CC50 (HT-29): > 100 µM
3 | CC1=CC[C@@H]([C@@](C)(O)CCCC(C)(C)NC(=S)NN)CC1 | 12.8 µM | 84 µM | > 100 µM | 15.3 µM | 84.2 µM | > 100 µM | 26.8 µM | > 100 µM | > 100 µM | 18.5 µM | > 100 µM | 0.02 µM | 0.38 µM | 9.58 µM | 17.2 µM | > 100 µM | > 100 µM | > 100 µM | 49.4 µM | > 100 µM | LC50 (50% cell kill) (UACC-62): > 100 µM; GI50 [2]: 0.76 µM; TGI [2]: 29 µM; CC50 (HT-29): > 100 µM
4 | CC(C)=CCC[C@](C)(O)[C@@H]1CC=C(C)CC1 [LEVOMENOL] | > 100 µM | > 100 µM | > 100 µM | > 100 µM | > 100 µM | > 100 µM | > 100 µM | > 100 µM | > 100 µM | > 100 µM | > 100 µM | 6.37 µM | > 100 µM | > 100 µM | > 100 µM | > 100 µM | > 100 µM | > 100 µM | > 100 µM | > 100 µM | GI50 [2]: > 100 µM; TGI [2]: > 100 µM; CC50 (HT-29): > 100 µM
5 | CC1=CC[C@@H]([C@@](C)(O)CCCC(C)(C)NC(=S)N/N=C\c2ccc(O)cc2)CC1 | 1.46 µM | 20.7 µM | > 100 µM | 6.23 µM | 21.2 µM | 56.4 µM | 6.23 µM | 13.9 µM | 50.1 µM | 8.87 µM | 40.1 µM | 0.6 µM | 31.1 µM | > 100 µM | 6.23 µM | 17.4 µM | 54.4 µM | > 100 µM | 8.15 µM | 31.5 µM | LC50 (50% cell kill) (UACC-62): 55.6 µM; CC50 (HT-29): 58.5 µM
6 | CC1=CC[C@@H]([C@@](C)(O)CCCC(C)(C)NC(=S)N/N=C\c2ccc([N+](=O)[O-])cc2)CC1 | 10.1 µM | > 100 µM | > 100 µM | 17.7 µM | > 100 µM | > 100 µM | 18.1 µM | > 100 µM | > 100 µM | 20.8 µM | 62.2 µM | 4.22 µM | 9.56 µM | 45.5 µM | 13.4 µM | 88.6 µM | > 100 µM | > 100 µM | 12.3 µM | 62.8 µM | LC50 (50% cell kill) (UACC-62): > 100 µM; GI50 [2]: 12.8 µM; TGI [2]: > 100 µM; CC50 (HT-29): > 100 µM
7 | CC1=CC[C@@H]([C@@](C)(O)CCCC(C)(C)NC(=S)N/N=C\c2ccccc2)CC1 | 38.4 µM | > 100 µM | > 100 µM | 7.72 µM | 28.7 µM | 60.4 µM | 8.47 µM | 36.2 µM | > 100 µM | 12.7 µM | 43.8 µM | 0.13 µM | 20.9 µM | > 100 µM | 6.97 µM | 12.9 µM | 43.6 µM | 59.9 µM | 9.96 µM | 36.5 µM | LC50 (50% cell kill) (UACC-62): 48.4 µM; GI50 [2]: 6.97 µM; TGI [2]: 23.8 µM; CC50 (HT-29): 57.4 µM
